Measured values published in ChEMBL document CHEMBL1255417, “Correlation between in vitro activity of posaconazole and in vivo efficacy against Rhizopus oryzae infection in mice” (Antimicrob Agents Chemother, 2010).
≈ marks a conversion by molar mass, not a printed value. Calls of active or inactive are those of the source. The calls are words filed in the database; no cut-off is given here.

Columns and labels:
Rhizopus arrhizus [1] = test: Antifungal activity against drug-susceptible Rhizopus oryzae UTHSC 04-278 by broth microdilution method; format: functional
Procedure, shortened: (§1)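 CLSI broth microdilution for filamentous fungi (M38-A2); MIC recorded in µg/ml against clinical isolates; breakpoints applied at 24 h.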

Rhizopus arrhizus [2] = test: Antifungal activity against drug-susceptible Rhizopus oryzae UTHSC 02-2882 by broth microdilution method; format: functional
Procedure, shortened: (§2)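 Broth microdilution MIC in µg/ml, run per the CLSI (formerly NCCLS) guideline for filamentous fungi, M38-A2.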

Rhizopus arrhizus [3] = test: Antifungal activity against drug-susceptible Rhizopus oryzae UTHSC 04-1241 by broth microdilution method; format: functional; procedure, shortened: as §1
Rhizopus arrhizus [4] = test: Antifungal activity against drug-susceptible Rhizopus oryzae UTHSC 04-2459 by broth microdilution method; format: functional; procedure, shortened: as §1
Rhizopus arrhizus [5] = test: Antifungal activity against drug-susceptible Rhizopus oryzae UTHSC 04-2159 by broth microdilution method; format: functional; procedure, shortened: as §1
Rhizopus arrhizus [6] = test: Antifungal activity against drug-susceptible Rhizopus oryzae UTHSC 06-4035 by broth microdilution method; format: functional
Procedure, shortened: (§3)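 Posaconazole MIC in ug/ml, determined by broth microdilution following the CLSI guidelines for moulds (M38-A2).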

Rhizopus arrhizus [7] = test: Antifungal activity against drug-susceptible Rhizopus oryzae UTHSC 03-3110 by broth microdilution method; format: functional; procedure, shortened: as §1
Rhizopus arrhizus [8] = test: Antifungal activity against drug-susceptible Rhizopus oryzae UTHSC 04-1220 by broth microdilution method; format: functional; procedure, shortened: as §1
Rhizopus arrhizus [9] = test: Antifungal activity against drug-susceptible Rhizopus oryzae UTHSC 06-4336 by broth microdilution method; format: functional; procedure, shortened: as §3
Rhizopus arrhizus [10] = test: Antifungal activity against drug-susceptible Rhizopus oryzae UTHSC 05-3111 by broth microdilution method; format: functional; procedure, shortened: as §3
Rhizopus arrhizus [11] = test: Antifungal activity against drug-intermediate Rhizopus oryzae UTHSC 07-365 by broth microdilution method; format: functional; procedure, shortened: as §2
Rhizopus arrhizus [12] = test: Antifungal activity against drug-intermediate Rhizopus oryzae UTHSC 05-3032 by broth microdilution method; format: functional; procedure, shortened: as §2
Rhizopus arrhizus [13] = test: Antifungal activity against drug-susceptible Rhizopus oryzae UTHSC 06-4133 at 5 ug by disk diffusion assay; format: functional; conditions: read-out: DIZ
Procedure, shortened: (§4)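 Neo-Sensitabs tablet diffusion on Mueller-Hinton agar, run per the mould guidelines. Tablets are 9 mm in diameter and carry 5 ug posaconazole. The read-out is the inhibition zone diameter in mm.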

Rhizopus arrhizus [14] = test: Antifungal activity against drug-susceptible Rhizopus oryzae UTHSC 04-443 at 5 ug by disk diffusion assay; format: functional; conditions: read-out: DIZ
Procedure, shortened: (§5)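 Neo-Sensitabs tablet diffusion on Mueller-Hinton agar, following guidelines for molds; 9 mm tablets containing 5 µg posaconazole; inhibition zone diameter measured in mm; zone breakpoints applied at 24 h.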

Rhizopus arrhizus [15] = test: Antifungal activity against drug-susceptible Rhizopus oryzae UTHSC 06-1080 at 5 ug by disk diffusion assay; format: functional; conditions: read-out: DIZ; procedure, shortened: as §4
Rhizopus arrhizus [16] = test: Antifungal activity against drug-susceptible Rhizopus oryzae UTHSC 05-1502 at 5 ug by disk diffusion assay; format: functional; conditions: read-out: DIZ; procedure, shortened: as §5
Rhizopus arrhizus [17] = test: Antifungal activity against drug-susceptible Rhizopus oryzae UTHSC 412-546 at 5 ug by disk diffusion assay; format: functional; conditions: read-out: DIZ
Rhizopus arrhizus [18] = test: Antifungal activity against drug-susceptible Rhizopus oryzae UTHSC 03-112 at 5 ug by disk diffusion assay; format: functional; conditions: read-out: DIZ
Procedure, shortened: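 Neo-Sensitabs tablet diffusion on Mueller-Hinton agar, following the guidelines for molds. Tablets were 9 mm in diameter and held 5 µg of drug. The read-out was inhibition zone diameter in mm.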

Rhizopus arrhizus [19] = test: Antifungal activity against drug-susceptible Rhizopus oryzae UTHSC 05-3111 at 5 ug by disk diffusion assay; format: functional; conditions: read-out: DIZ; procedure, shortened: as §4
Rhizopus arrhizus [20] = test: Antifungal activity against drug-susceptible Rhizopus oryzae UTHSC 03-228 after 24 to 48 hrs; format: functional
Rhizopus arrhizus [21] = test: Antifungal activity against drug-susceptible Rhizopus oryzae UTHSC 06-89 after 24 to 48 hrs; format: functional
Rhizopus arrhizus [22] = test: Antifungal activity against drug-susceptible Rhizopus oryzae UTHSC 06-329 after 24 to 48 hrs; format: functional
Procedure, shortened: (§6)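 Minimum fungicidal concentration taken from the broth microdilution plates. From each well with complete inhibition (optically clear), 20 ul is plated on potato dextrose agar. Plates are incubated at 35°C for 24 to 48 h. The MFC is the lowest drug concentration giving no growth.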

Rhizopus arrhizus [23] = test: Antifungal activity against drug-susceptible Rhizopus oryzae UTHSC 06-4035 after 24 to 48 hrs; format: functional; procedure, shortened: as §6
Rhizopus arrhizus [24] = test: Antifungal activity against drug-susceptible Rhizopus oryzae UTHSC 05-3132 after 24 to 48 hrs; format: functional; procedure, shortened: as §6
Rhizopus arrhizus [25] = test: Antifungal activity against drug-susceptible Rhizopus oryzae UTHSC 03-547 after 24 to 48 hrs; format: functional
Procedure, shortened: (§7)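 Minimum fungicidal concentration: 20 µl from each microdilution well showing complete inhibition (optically clear) plated on potato dextrose agar, incubated 35°C for 24 to 48 h; MFC taken as lowest drug concentration giving no growth.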

Rhizopus arrhizus [26] = test: Antifungal activity against drug-susceptible Rhizopus oryzae UTHSC 05-1817 after 24 to 48 hrs; format: functional; procedure, shortened: as §7
Rhizopus arrhizus [27] = test: Antifungal activity against drug-susceptible Rhizopus oryzae UTHSC 412-546 after 24 to 48 hrs; format: functional
Rhizopus arrhizus [28] = test: Antifungal activity against drug-susceptible Rhizopus oryzae UTHSC 06-1301 after 24 to 48 hrs; format: functional; procedure, shortened: as §6
Rhizopus arrhizus [29] = test: Antifungal activity against drug-susceptible Rhizopus oryzae UTHSC 03-299 after 24 to 48 hrs; format: functional
Rhizopus arrhizus [30] = test: Antifungal activity against drug-susceptible Rhizopus oryzae UTHSC 02-2882 infected in OF1 mouse assessed as increase in mouse survival at 20-30 mg/kg, po bid treated 24 hrs after fungal infection; format: functional, organism-based
Procedure, shortened: (§8)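 Survival model in male OF1 mice, 30 g. Mice were immunosuppressed 1 day before infection with cyclophosphamide 200 mg/kg i.p. plus 5-fluorouracil 150 mg/kg i.v., then infected i.v. via lateral tail vein with 2 × 10^4 CFU in 0.2 ml saline. Oral gavage at 10, 20 or 30 mg/kg BID began 24 h post-challenge for 7 days. Ceftazidime 5 mg/day s.c. was given days 1–7. Groups of 10 were checked daily for 20 days; untreated controls.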

Rhizopus arrhizus [31] = test: Antifungal activity against drug-susceptible Rhizopus oryzae infected in OF1 mouse assessed as mouse survival at 30 mg/kg, po bid treated 24 hrs after fungal infection; format: functional
Rhizopus arrhizus [32] = test: Antifungal activity against drug-intermediate Rhizopus oryzae infected in OF1 mouse assessed as mouse survival at 30 mg/kg, po bid treated 24 hrs after fungal infection; format: functional; procedure, shortened: as §8
Rhizopus arrhizus [33] = test: Antifungal activity against drug-intermediate Rhizopus oryzae UTHSC 07-365 infected in OF1 mouse assessed as reduction in brain fungal load at 10-30 mg/kg, po bid treated 24 hrs after fungal infection; format: functional, organism-based
Procedure, shortened: (§9)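 Tissue burden in immunosuppressed male OF1 mice, using cyclophosphamide 200 mg/kg i.p. plus 5-fluorouracil 150 mg/kg i.v. on day −1. Mice received 2 × 10^4 CFU i.v. by tail vein, then oral gavage at 10, 20 or 30 mg/kg BID from 24 h post-challenge, with ceftazidime cover; untreated controls. Groups of 10 were killed on day 4. Kidneys and brains were homogenized in 2 ml saline, serially diluted 10-fold, plated on PDA and counted after 24 h at 35°C.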

Rhizopus arrhizus [34] = test: Antifungal activity against drug-intermediate Rhizopus oryzae UTHSC 04-3109 infected in OF1 mouse assessed as reduction in kidney fungal load at 10-30 mg/kg, po bid treated 24 hrs after fungal infection; format: functional, organism-based; procedure, shortened: as §9
Rhizopus arrhizus [35] = test: Antifungal activity against drug-intermediate Rhizopus oryzae UTHSC 03-3165 by broth microdilution method; format: functional; procedure, shortened: as §2

Q: With `CC[C@@H]([C@H](C)O)n1ncn(-c2ccc(N3CCN(c4ccc(OC[C@@H]5CO[C@@](Cn6cncn6)(c6ccc(F)cc6F)C5)cc4)CC3)cc2)c1=O` [POSACONAZOLE] as the compound, how does the MIC (Rhizopus arrhizus [1]) read?
A: The MIC was 1 µg/mL (≈ 1.43 µM).

Q: And the MIC (Rhizopus arrhizus [2])?
A: Its MIC is 0.25 µg/mL (≈ 0.357 µM).

Q: What about the MIC (Rhizopus arrhizus [3]) of the same compound?
A: The MIC was 0.5 µg/mL (≈ 0.713 µM).

Q: And the MIC (Rhizopus arrhizus [4])?
A: Its MIC is 1 µg/mL (≈ 1.43 µM).

Q: What about the MIC (Rhizopus arrhizus [5]) of the same compound?
A: Its MIC is 0.5 µg/mL (≈ 0.713 µM).

Q: What about the MIC (Rhizopus arrhizus [6]) of the same compound?
A: The MIC was 0.5 µg/mL (≈ 0.713 µM).

Q: What about the MIC (Rhizopus arrhizus [7]) of the same compound?
A: The MIC was 1 µg/mL (≈ 1.43 µM).

Q: And the MIC (Rhizopus arrhizus [8])?
A: Its MIC is 0.5 µg/mL (≈ 0.713 µM).

Q: What about the MIC (Rhizopus arrhizus [9]) of the same compound?
A: The MIC was 0.5 µg/mL (≈ 0.713 µM).

Q: What about the MIC (Rhizopus arrhizus [10]) of the same compound?
A: The MIC was 0.25 µg/mL (≈ 0.357 µM).

Q: What about the MIC (Rhizopus arrhizus [11]) of the same compound?
A: The MIC was 2 µg/mL (≈ 2.85 µM).

Q: And the MIC (Rhizopus arrhizus [12])?
A: Its MIC is 2 µg/mL (≈ 2.85 µM).

Q: What about the zone of inhibition at 5 µg/disc (Rhizopus arrhizus [13]) of the same compound?
A: The zone of inhibition at 5 µg/disc was 23 mm.

Q: What about the zone of inhibition at 5 µg/disc (Rhizopus arrhizus [14]) of the same compound?
A: The zone of inhibition at 5 µg/disc was 22 mm.

Q: And the zone of inhibition at 5 µg/disc (Rhizopus arrhizus [15])?
A: Its zone of inhibition at 5 µg/disc is 18 mm.

Q: And the zone of inhibition at 5 µg/disc (Rhizopus arrhizus [16])?
A: Its zone of inhibition at 5 µg/disc is 21 mm.

Q: And the zone of inhibition at 5 µg/disc (Rhizopus arrhizus [17])?
A: The zone of inhibition at 5 µg/disc was 15 mm.

Q: And the zone of inhibition at 5 µg/disc (Rhizopus arrhizus [18])?
A: Its zone of inhibition at 5 µg/disc is 20 mm.

Q: And the zone of inhibition at 5 µg/disc (Rhizopus arrhizus [19])?
A: Its zone of inhibition at 5 µg/disc is 20 mm.

Q: What about the MFC (Rhizopus arrhizus [20]) of the same compound?
A: Its MFC is 1 µg/mL (≈ 1.43 µM).

Q: And the MFC (Rhizopus arrhizus [21])?
A: The MFC was 1 µg/mL (≈ 1.43 µM).

Q: And the MFC (Rhizopus arrhizus [22])?
A: The MFC was 0.5 µg/mL (≈ 0.713 µM).

Q: And the MFC (Rhizopus arrhizus [23])?
A: The MFC was 0.5 µg/mL (≈ 0.713 µM).

Q: What about the MFC (Rhizopus arrhizus [24]) of the same compound?
A: The MFC was 0.5 µg/mL (≈ 0.713 µM).

Q: And the MFC (Rhizopus arrhizus [25])?
A: Its MFC is 0.5 µg/mL (≈ 0.713 µM).

Q: And the MFC (Rhizopus arrhizus [26])?
A: The MFC was 2 µg/mL (≈ 2.85 µM).

Q: What about the MFC (Rhizopus arrhizus [27]) of the same compound?
A: The MFC was 8 µg/mL (≈ 11.4 µM).

Q: What about the MFC (Rhizopus arrhizus [28]) of the same compound?
A: The MFC was 1 µg/mL (≈ 1.43 µM).

Q: And the MFC (Rhizopus arrhizus [29])?
A: Its MFC is greater than 16 µg/mL.

Q: What about the Activity (Rhizopus arrhizus [30]) of the same compound?
A: Its Activity is “Active”.

Q: And the Activity (Rhizopus arrhizus [31])?
A: The Activity was 30%.

Q: What about the Activity (Rhizopus arrhizus [32]) of the same compound?
A: Its Activity is 10%.

Q: And the Activity (Rhizopus arrhizus [33])?
A: The Activity was “inactive”.

Q: What about the Activity (Rhizopus arrhizus [34]) of the same compound?
A: Its Activity is “Active”.

Q: What about the MIC (Rhizopus arrhizus [35]) of the same compound?
A: Its MIC is 2 µg/mL (≈ 2.85 µM).
